Laboratory results from ChEMBL document CHEMBL5247635 (Eur J Med Chem, 2022).

Key:
[1] = Selectivity index, ratio of CC50 for human HepG2 cells to EC50 for Leishmania infantum MCAN/ES/89/IPZ229/1/89 axenic amastigotes; assay type: toxicity; details: read-out: Ratio CC50/EC50
[2] = system: Leishmania infantum; assay: Antileishmanial activity against Leishmania infantum MCAN/ES/89/IPZ229/1/89 axenic amastigotes assessed as reduction in parasite viability treated for 24 hrs by PI staining based flow cytometry; assay type: functional, organism-based; details: MCAN/ES/89/IPZ229/1/89, 24 h
In short: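 Axenic amastigotes were seeded from log-phase cultures at 10^5 parasites/mL in M199-based medium at pH 5.4. They were derived from promastigotes by 3 days at 37 °C. Compounds at 2.3–75 µM for 24 h at 37 °C. Viability read by propidium iodide flow cytometry. EC50 ± SE from three independent experiments, each in triplicate.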

[3] = Cytotoxicity against human HepG2 cells assessed as reduction in cell proliferation treated for 24 hrs by crystal violet staining based analysis; assay type: toxicity
[4] = target: T1, Trypanothione reductase (Leishmania infantum, UniProt A4HSF7); assay: Disruption of HIS-FLAG-tagged recombinant Leishmania infantum TryR dimerization expressed in Escherichia coli Rossetta BL21 (DE3) cells incubated for 16 hrs by ELISA analysis
T1 sequence (A4HSF7 whole entry): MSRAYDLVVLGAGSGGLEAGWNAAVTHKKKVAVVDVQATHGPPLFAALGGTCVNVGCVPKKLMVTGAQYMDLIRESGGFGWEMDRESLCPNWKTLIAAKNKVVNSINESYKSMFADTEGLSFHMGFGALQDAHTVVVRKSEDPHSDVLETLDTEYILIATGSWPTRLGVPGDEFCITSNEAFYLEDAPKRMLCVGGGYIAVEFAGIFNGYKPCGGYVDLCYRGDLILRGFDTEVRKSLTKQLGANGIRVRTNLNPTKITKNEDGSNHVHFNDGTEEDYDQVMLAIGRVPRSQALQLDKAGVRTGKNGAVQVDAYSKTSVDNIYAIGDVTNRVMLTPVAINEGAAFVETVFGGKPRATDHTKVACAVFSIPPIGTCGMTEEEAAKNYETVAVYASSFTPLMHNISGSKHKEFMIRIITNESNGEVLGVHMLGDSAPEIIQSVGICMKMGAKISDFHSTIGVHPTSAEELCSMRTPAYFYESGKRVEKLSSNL
In short: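 400 nM HIS-FLAG-tagged LiTryR (co-purified with HIS-tagged LiTryR as heterodimer) incubated with compound (3.1–75 μM) in 50 mM Tris pH 8.0, 300 mM NaCl, 16 h, 37 °C with vigorous shaking; centrifuged, supernatant captured on α-FLAG plates, detected with HRP-α-HIS antibody and o-phenylenediamine, A490. Signal normalized to DMSO; IC50 by nonlinear regression; triplicate, three independent experiments.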

[5] = target: T1, Trypanothione reductase; assay: Inhibition of HIS-tagged recombinant Leishmania infantum TryR oxidoreductase activity expressed in Escherichia coli in the presence of NADPH by spectrophotometry based DTNB-coupled assay
In short: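 HIS-tagged LiTryR was used in a DTNB-coupled assay at 26 °C. Buffer: 40 mM HEPES pH 7.5, 1 mM EDTA, 30 µM NADP+, 25 µM DTNB, 150 µM NADPH, 1.75% DMSO. Standard runs used 1 µM TS2 and 7 nM enzyme; cross-species runs used 50 µM TS2 and 0.5 nM enzyme. Started with NADPH + TS2; TNB read at 412 nm. Compounds were screened at 75 µM first. Three independent experiments.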

[6] = Selectivity index, ratio of CC50 for human HepG2 cells to EC50 for GFP-expressing Leishmania infantum intracellular amastigotes infected in human THP-1 derived macrophage cells; assay type: toxicity, cell-based; details: read-out: Ratio CC50/EC50
[7] = Cytotoxicity against human HepG2 cells assessed as reduction in cell proliferation measured after 72 hrs by crystal violet staining based analysis; assay type: toxicity
[8] = system: Leishmania infantum; assay: Antileishmanial activity against GFP-expressing Leishmania infantum intracellular amastigotes infected in human THP-1 derived macrophage cells assessed as reduction in parasite viability measured for 72 hrs by resazurin/alamar blue fluorometric assay; assay type: functional, organism-based
In short: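 Human THP-1-derived macrophages infected with GFP-expressing L. infantum amastigotes; compounds at 2.3–75 µM, infected cells monitored for 72 h. EC50 ± SE from three independent experiments.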

[9] = target: Trypanothione reductase (Trypanosoma brucei brucei, UniProt P39051); assay: Inhibition of HIS-tagged recombinant Trypanosoma brucei TryR oxidoreductase activity expressed in Escherichia coli in the presence of NADPH by spectrophotometry based DTNB-coupled assay
Chain of Trypanothione reductase (Trypanosoma brucei brucei, UniProt P39051) (P39051 whole entry): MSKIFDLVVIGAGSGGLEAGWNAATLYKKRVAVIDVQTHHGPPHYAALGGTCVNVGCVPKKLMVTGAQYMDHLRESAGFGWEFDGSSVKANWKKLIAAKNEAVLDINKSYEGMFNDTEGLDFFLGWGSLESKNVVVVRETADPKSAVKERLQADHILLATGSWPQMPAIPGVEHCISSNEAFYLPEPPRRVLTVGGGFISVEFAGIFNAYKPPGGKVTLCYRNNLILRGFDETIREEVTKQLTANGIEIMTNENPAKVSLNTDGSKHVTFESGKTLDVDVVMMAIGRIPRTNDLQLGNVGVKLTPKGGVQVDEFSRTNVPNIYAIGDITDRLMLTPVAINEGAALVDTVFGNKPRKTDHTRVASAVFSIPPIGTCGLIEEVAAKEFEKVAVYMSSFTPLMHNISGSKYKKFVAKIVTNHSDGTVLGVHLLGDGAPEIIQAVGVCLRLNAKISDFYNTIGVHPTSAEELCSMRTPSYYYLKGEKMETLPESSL
In short: (§1)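 HIS-tagged TryR from each species was expressed in E. coli. Activity was read by DTNB-coupled assay at 26 °C in 40 mM HEPES pH 7.5, 1 mM EDTA, 30 µM NADP+, 25 µM DTNB, 150 µM NADPH, 1.75% DMSO. Conditions were 50 µM TS2 and 0.5 nM enzyme; reaction started with NADPH + TS2. TNB absorbance at 412 nm. Three independent experiments.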

[10] = target: Trypanothione reductase (Trypanosoma congolense, UniProt P13110); assay: Inhibition of HIS-tagged recombinant Trypanosoma congolense TryR oxidoreductase activity expressed in Escherichia coli in the presence of NADPH by spectrophotometry based DTNB-coupled assay; in short: as §1
Chain of Trypanothione reductase (Trypanosoma congolense, UniProt P13110) (P13110 whole entry): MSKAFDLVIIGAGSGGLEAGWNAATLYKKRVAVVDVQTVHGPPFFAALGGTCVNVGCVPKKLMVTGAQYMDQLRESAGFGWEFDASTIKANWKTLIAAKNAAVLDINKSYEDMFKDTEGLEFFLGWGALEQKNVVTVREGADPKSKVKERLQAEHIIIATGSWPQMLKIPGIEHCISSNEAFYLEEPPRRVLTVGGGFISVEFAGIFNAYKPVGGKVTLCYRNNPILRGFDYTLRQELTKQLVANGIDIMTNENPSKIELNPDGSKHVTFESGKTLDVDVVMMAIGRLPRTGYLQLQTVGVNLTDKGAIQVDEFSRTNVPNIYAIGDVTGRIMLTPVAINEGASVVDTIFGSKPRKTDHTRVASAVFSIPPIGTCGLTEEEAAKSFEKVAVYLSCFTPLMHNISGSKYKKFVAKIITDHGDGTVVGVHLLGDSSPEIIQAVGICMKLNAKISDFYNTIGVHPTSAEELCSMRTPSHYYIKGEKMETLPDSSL

[11] = Thermodynamic aqueous solubility of compound at 25 degreeC measured after 24 hrs by HPLC analysis; assay type: physicochemical; details: buffer, read-out: Therm_solubility
In short: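 Excess compound was suspended in water (pH 5.5), sonicated 10 min, equilibrated overnight at room temperature, and centrifuged. Supernatant was diluted and quantified by HPLC (UV 254 nm) against a five-point standard curve (10–500 µM).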

[12] = target: Trypanothione reductase (Trypanosoma cruzi, UniProt P28593); assay: Inhibition of HIS-tagged recombinant Trypanosoma cruzi TryR oxidoreductase activity expressed in Escherichia coli in the presence of NADPH by spectrophotometry based DTNB-coupled assay; in short: as §1
Chain of Trypanothione reductase (Trypanosoma cruzi, UniProt P28593) (P28593 whole entry): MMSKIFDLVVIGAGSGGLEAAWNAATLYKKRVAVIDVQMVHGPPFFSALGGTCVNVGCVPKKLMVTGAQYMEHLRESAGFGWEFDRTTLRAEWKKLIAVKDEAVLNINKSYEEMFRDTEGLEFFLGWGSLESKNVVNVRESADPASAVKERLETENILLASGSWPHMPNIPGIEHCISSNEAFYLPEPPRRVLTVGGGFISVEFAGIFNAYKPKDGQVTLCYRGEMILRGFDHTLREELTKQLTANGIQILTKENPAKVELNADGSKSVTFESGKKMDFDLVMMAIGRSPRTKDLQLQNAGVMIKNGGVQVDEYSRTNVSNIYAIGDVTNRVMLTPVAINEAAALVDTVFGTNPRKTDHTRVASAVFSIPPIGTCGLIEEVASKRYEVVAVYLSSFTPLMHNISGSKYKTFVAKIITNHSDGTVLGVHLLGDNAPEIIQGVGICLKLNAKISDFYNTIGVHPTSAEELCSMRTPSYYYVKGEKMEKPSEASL

[13] = target: T1, Trypanothione reductase; assay: Competitive inhibition of HIS-FLAG-tagged recombinant Leishmania infantum TryR expressed in Escherichia coli using TS2 substrate assessed as inhibition constant in the presence of NADPH by spectrophotometry based DTNB-coupled assay
[14] = target: T1, Trypanothione reductase; assay: Competitive inhibition of HIS-FLAG-tagged recombinant Leishmania infantum TryR expressed in Escherichia coli assessed as dissociation constant by SPR assay

| Compound | selectivity ratio [1] | EC50 [2] | CC50 at 24 h [3] | IC50 [4] | IC50 [5] | selectivity ratio [6] | CC50 at 72 h [7] | EC50 [8] | IC50 [9] | IC50 [10] | solubility thermodynamic at 24 h [11] | IC50 [12] | Ki [13] | Kd [14] |
| --- | --- | --- | --- | --- | --- | --- | --- | --- | --- | --- | --- | --- | --- | --- |
| C[n+]1nn(-c2ccc(-c3nc(CCc4ccccc4)cs3)c(OCC3CCNCC3)c2)cc1CCCCN | > 2.6 | 28.4 µM | > 75 µM | > 75 µM | 2.1 µM | – | – | – | – | – | – | – | – | – |
| COc1cc(-n2cc(CCCCN)[n+](C)n2)ccc1-c1nc(CCc2ccc(-c3ccccc3)cc2)cs1 | 4.7 | 7.6 µM | 35.9 µM | > 75 µM | 5.5 µM | – | – | – | – | – | – | – | – | – |
| C[n+]1nn(-c2ccc(-c3nc(-c4ccc(-c5ccccc5)cc4)c(-c4ccccc4)s3)c(OCCN3CCNC3=O)c2)cc1CCCCN | > 12.3 | 6.4 µM | > 75 µM | > 75 µM | 4 µM | 2.4 | 34.5 µM | 14.1 µM | – | – | – | – | – | – |
| C[n+]1nn(-c2ccc(-c3nc(-c4ccccc4)cs3)c(OCCN3CCNC3=O)c2)cc1CCCCN | > 1.2 | 62.4 µM | > 75 µM | – | 20.3 µM | – | – | – | – | – | – | – | – | – |
| C[n+]1nn(-c2ccc(-c3nc(CCc4ccccc4)cs3)c(OCCC3CCNCC3)c2)cc1CCCCN | < 1 | > 75 µM | > 75 µM | – | 2.2 µM | – | – | – | – | – | – | – | – | – |
| C[n+]1nn(-c2ccc(-c3nc(CCc4ccc5ccccc5c4)cs3)c(OCCN3CCNC3=O)c2)cc1CCCCN.O=C(O)C(F)(F)F.O=S(=O)([O-])C(F)(F)F | > 5.8 | 12.9 µM | > 75 µM | > 75 µM | – | > 2.8 | > 75 µM | 27 µM | 5.1 µM | 4.2 µM | 23500 µg/mL | 9.2 µM | – | – |
| CC[n+]1nn(-c2ccc(-c3nc(CCc4ccc(-c5ccccc5)cc4)cs3)c(OCCN3CCNC3=O)c2)cc1CCCCN | > 5.6 | 14 µM | > 75 µM | 56.9 µM | – | 6.4 | 63.8 µM | 10 µM | – | – | – | – | – | – |
| NCCCc1cn(-c2ccc(-c3nc(CCc4ccc(-c5ccccc5)cc4)cs3)c(OCCN3CCNC3=O)c2)nn1.O=C(O)C(F)(F)F | – | – | – | – | – | < 1 | 37.3 µM | > 75 µM | – | – | 2800 µg/mL | – | – | – |
| C[n+]1nn(-c2ccc(-c3nc(CCC4Cc5ccccc5O4)cs3)c(OCCN3CCNC3=O)c2)cc1CCCCN (stereo unspecified) | < 1 | > 75 µM | > 75 µM | > 75 µM | 5.4 µM | – | – | – | – | – | – | – | – | – |
| NCCCCc1cn(-c2ccc(-c3nc(CCc4cccc5ccccc45)cs3)c(OCCN3CCNC3=O)c2)nn1.O=C(O)C(F)(F)F | – | – | – | – | – | < 1 | > 29 µM | > 75 µM | – | – | 2100 µg/mL | – | – | – |
| C[n+]1nn(-c2ccc(-c3nc(CCc4ccccc4)cs3)c(OCCN3CCNC3=O)c2)cc1CCCCN.O=C(O)C(F)(F)F.O=S(=O)([O-])C(F)(F)F | > 1.1 | 66.6 µM | > 75 µM | – | 9.4 µM | – | – | – | 26.9 µM | 18.7 µM | > 15900 µg/mL | 48.5 µM | 7.3 µM | 1 µM |
| NCCCCc1cn(-c2ccc(-c3nc(CCc4ccc(-c5ccccc5)cc4)cs3)c(OCCN3CCNC3=O)c2)nn1.O=C(O)C(F)(F)F | – | – | – | – | – | < 1 | 40.5 µM | 52.1 µM | – | – | 200 µg/mL | – | – | – |
